Reference: ChEMBL document CHEMBL4002590, “Design and Synthesis of a Pan-Janus Kinase Inhibitor Clinical Candidate (PF-06263276) Suitable for Inhaled and Topical Delivery for the Treatment of Inflammatory Diseases of the Lungs and Skin” (J Med Chem, 2017)
In brackets after ≈: the same amount, converted by molar mass. Activity calls are given as the source filed them. No cut-off for these calls is given here.

Experiments:
Mus musculus [1] = assay: In vivo inhibition of JAK2 homodimer in Balb/c mouse assessed as inhibition of GM-CSF induced STAT5 phosphorylation in blood at 10 ug, it for 12 consecutive days; format: functional, organism-based
Procedure, shortened: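 After i.t. dosing in mouse, GM-CSF-induced phosphorylated STAT5 measured in blood; percent inhibition ± 95% CI from geometric means versus vehicle groups; N = 3.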

Mus musculus [2] = assay: Effect on nerve activation in mouse up to 2 mg inhalation administered as micelle vehicle to delta fiber sensory nerve preparation; settings: in vivo, inhaled_or_intranasal
Procedure, shortened: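 Mouse A delta fiber sensory nerve preparation given up to 2 mg in 400 μL of micelle vehicle; nerve activation recorded.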

Canis familiaris [3] = assay: Intrinsic clearance in dog at 0.1 mg/kg, iv administered as 30 mins infusion; format: ADME, organism-based, Canis lupus familiaris; settings: in vivo, 0.5 h
Liver = assay: Metabolic stability in human liver microsomes assessed per mg protein; format: ADME, microsome
Procedure, shortened: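 Metabolic stability measured as turnover in human liver microsomes.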

Rattus norvegicus [4] = assay: Toxicity in iv dosed rat for 7 days; format: organism-based; settings: in vivo, 168 h
Procedure, shortened: (§1)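 Exploratory 7-day intravenous toxicology studies in rat and dog; margins expressed over total plasma AUC relative to projected exposure at a 200 μg human lung dose.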

[5] = Plasma protein binding in rat at 0.5 mg/kg, iv; format: ADME, organism-based; settings: read-out: PPB
[6] = molecular target: 5-hydroxytryptamine receptor 7 (Homo sapiens) (UniProt P34969); assay: Antagonist activity at recombinant human 5-HT7 receptor expressed in CHO cells assessed as inhibition of serotonin-induced cAMP accumulation at 10 uM after 30 mins by HTRF method relative to control; format: functional, cell-based
Chain of 5-hydroxytryptamine receptor 7 (Homo sapiens) (P34969 whole entry): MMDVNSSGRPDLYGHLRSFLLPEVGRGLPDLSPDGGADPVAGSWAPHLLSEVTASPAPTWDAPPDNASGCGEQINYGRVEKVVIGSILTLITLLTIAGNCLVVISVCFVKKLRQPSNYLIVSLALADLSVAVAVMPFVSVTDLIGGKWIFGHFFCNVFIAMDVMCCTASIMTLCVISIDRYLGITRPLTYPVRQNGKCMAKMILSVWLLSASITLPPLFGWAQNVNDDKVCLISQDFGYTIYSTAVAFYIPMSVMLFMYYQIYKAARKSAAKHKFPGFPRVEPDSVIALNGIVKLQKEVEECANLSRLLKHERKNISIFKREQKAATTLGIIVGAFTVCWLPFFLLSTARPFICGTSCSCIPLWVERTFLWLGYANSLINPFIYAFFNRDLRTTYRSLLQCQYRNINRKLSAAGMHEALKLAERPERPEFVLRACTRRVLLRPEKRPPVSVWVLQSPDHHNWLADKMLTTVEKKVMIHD

Rattus norvegicus [7] = assay: Genotoxicity in iv dosed rat after 7 days by peripheral blood micronucleus assay; format: toxicity, organism-based; settings: in vivo, 168 h
[8] = molecular target: T1, Tyrosine-protein kinase JAK2 (Homo sapiens, UniProt O60674); assay: Inhibition of JAK2 homodimer in human whole blood assessed as inhibition of GM-CSF induced STAT5 phosphorylation preincubated for 45 mins followed by GM-CSF addition and measured after 20 mins by flow cytometric analysis
T1 sequence (O60674 whole entry): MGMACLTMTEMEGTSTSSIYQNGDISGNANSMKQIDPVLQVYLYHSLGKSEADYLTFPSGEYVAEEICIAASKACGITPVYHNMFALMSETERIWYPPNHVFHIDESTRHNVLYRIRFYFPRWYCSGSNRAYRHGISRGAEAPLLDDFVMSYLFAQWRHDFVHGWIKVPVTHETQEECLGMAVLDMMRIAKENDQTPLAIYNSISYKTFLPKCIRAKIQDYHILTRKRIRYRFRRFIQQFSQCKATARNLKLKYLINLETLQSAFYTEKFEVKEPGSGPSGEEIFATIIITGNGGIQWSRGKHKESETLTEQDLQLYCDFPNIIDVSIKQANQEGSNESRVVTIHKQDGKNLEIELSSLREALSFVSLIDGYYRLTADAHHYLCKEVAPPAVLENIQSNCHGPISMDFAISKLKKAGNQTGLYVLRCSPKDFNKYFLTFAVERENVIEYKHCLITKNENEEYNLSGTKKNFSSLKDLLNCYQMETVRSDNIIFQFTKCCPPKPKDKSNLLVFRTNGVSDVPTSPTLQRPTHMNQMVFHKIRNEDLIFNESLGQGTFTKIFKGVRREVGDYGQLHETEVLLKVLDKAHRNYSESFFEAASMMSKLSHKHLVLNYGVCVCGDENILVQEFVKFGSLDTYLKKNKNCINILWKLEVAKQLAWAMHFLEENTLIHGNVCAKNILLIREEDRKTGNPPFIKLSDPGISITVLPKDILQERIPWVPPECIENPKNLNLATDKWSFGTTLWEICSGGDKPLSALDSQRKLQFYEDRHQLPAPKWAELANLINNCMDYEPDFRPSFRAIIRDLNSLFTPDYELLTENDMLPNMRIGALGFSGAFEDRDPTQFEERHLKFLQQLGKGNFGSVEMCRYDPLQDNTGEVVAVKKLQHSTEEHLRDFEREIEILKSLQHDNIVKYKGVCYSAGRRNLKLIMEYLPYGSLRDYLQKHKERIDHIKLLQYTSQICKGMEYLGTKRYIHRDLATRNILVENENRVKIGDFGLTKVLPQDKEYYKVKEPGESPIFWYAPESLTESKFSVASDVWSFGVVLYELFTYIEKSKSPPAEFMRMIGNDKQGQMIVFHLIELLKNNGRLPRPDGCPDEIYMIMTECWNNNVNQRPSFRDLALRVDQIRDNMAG

[9] = molecular target: Tyrosine-protein kinase ABL1 (Homo sapiens) (UniProt P00519); assay: Inhibition of recombinant human Abl kinase expressed in insect cells at 10 uM using Ulight-TK peptide substrate after 30 mins by LANCE method
Chain of Tyrosine-protein kinase ABL1 (Homo sapiens) (P00519 whole entry): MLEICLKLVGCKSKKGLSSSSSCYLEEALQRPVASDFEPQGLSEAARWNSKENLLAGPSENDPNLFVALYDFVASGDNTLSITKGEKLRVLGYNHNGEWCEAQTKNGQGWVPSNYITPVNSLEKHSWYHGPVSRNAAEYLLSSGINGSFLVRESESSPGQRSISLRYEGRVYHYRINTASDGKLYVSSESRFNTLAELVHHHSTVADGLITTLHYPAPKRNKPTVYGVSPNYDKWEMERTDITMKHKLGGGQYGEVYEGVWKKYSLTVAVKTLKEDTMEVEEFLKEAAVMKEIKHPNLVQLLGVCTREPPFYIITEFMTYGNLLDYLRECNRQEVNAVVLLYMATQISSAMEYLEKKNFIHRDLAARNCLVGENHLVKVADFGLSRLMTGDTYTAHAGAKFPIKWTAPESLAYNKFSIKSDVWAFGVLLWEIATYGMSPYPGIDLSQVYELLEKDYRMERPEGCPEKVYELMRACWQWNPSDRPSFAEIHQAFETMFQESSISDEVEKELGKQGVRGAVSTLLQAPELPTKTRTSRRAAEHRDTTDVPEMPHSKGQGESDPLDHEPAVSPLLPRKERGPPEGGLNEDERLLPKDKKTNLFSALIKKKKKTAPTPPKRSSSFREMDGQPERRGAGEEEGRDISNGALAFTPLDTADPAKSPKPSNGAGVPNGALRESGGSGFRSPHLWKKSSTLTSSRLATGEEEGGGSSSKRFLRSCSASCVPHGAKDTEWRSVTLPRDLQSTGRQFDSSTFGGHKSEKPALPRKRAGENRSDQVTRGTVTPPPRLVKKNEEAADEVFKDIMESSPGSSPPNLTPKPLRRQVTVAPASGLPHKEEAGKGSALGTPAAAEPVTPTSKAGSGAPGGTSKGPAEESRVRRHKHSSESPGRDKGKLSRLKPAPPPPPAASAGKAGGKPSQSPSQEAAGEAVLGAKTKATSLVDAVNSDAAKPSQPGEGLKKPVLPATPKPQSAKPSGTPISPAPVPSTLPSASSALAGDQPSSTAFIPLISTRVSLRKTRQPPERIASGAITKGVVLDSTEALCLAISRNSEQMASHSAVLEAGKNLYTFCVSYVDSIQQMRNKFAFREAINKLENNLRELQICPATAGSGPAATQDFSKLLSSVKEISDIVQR
Procedure, shortened: (§2)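 Single-point screen at 10 μM within a broad panel of radioligand binding and enzyme inhibition assays covering receptors, transporters, enzymes and ion channels.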

Canis familiaris [10] = assay: Toxicity in iv dosed dog for 7 days; format: organism-based, Canis lupus familiaris; settings: in vivo, 168 h; procedure, shortened: as §1
Janus Kinase (JAK) = Janus Kinase (JAK) (Homo sapiens, UniProt P52333+P23458+O60674+P29597)
[11] = molecular target: T2, Tyrosine-protein kinase JAK3 (Homo sapiens, UniProt P52333); assay: Inhibition of GST tagged human recombinant JAK3 catalytic domain expressed in baculovirus using peptide substrate preincubated for 60 mins followed by substrate addition and measured after 60 mins by microfluidic assay
T2 sequence (P52333 whole entry): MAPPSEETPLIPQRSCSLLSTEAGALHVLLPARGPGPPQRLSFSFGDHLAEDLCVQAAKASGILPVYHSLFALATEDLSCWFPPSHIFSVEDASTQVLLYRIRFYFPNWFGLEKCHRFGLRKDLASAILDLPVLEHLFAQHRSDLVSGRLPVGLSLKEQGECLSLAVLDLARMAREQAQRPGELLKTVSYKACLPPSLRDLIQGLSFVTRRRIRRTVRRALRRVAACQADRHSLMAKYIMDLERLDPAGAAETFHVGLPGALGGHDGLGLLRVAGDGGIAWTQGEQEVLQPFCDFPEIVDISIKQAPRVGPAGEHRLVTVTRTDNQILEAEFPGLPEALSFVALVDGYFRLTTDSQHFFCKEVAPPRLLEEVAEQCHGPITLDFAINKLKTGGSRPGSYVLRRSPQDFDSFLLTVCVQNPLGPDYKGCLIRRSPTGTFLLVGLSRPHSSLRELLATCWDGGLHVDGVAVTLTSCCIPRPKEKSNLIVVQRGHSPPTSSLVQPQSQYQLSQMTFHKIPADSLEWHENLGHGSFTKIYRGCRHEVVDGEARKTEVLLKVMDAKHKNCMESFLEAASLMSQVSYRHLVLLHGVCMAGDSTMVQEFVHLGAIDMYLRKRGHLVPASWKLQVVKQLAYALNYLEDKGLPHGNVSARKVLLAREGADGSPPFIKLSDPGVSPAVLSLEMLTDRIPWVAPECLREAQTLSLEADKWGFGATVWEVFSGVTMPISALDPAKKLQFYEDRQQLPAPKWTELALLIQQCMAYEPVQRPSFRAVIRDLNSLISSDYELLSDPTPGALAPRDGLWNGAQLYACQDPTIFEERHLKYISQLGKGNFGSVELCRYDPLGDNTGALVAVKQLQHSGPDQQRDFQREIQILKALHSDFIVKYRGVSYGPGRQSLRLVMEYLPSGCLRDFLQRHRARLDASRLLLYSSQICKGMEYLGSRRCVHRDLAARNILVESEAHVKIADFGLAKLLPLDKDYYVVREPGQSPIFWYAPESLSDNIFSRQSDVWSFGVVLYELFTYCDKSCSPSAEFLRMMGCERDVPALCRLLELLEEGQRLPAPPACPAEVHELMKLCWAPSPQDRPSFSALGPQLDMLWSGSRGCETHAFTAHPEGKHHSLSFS
Procedure, shortened: (§3)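 Caliper microfluidic assay of peptide-substrate phosphorylation by the relevant JAK enzyme, run at 1 mM ATP; IC50 values are geometric means of at least three determinations.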

[12] = molecular target: Vascular endothelial growth factor receptor 2 (Homo sapiens) (UniProt P35968); assay: Inhibition of recombinant human KDR kinase expressed in insect Sf21 cells at 10 uM using Ulight-CAGAGAIETDKEYYTVKD as substrate after 60 mins by LANCE assay; procedure, shortened: as §2
Chain of Vascular endothelial growth factor receptor 2 (Homo sapiens) (P35968 whole entry): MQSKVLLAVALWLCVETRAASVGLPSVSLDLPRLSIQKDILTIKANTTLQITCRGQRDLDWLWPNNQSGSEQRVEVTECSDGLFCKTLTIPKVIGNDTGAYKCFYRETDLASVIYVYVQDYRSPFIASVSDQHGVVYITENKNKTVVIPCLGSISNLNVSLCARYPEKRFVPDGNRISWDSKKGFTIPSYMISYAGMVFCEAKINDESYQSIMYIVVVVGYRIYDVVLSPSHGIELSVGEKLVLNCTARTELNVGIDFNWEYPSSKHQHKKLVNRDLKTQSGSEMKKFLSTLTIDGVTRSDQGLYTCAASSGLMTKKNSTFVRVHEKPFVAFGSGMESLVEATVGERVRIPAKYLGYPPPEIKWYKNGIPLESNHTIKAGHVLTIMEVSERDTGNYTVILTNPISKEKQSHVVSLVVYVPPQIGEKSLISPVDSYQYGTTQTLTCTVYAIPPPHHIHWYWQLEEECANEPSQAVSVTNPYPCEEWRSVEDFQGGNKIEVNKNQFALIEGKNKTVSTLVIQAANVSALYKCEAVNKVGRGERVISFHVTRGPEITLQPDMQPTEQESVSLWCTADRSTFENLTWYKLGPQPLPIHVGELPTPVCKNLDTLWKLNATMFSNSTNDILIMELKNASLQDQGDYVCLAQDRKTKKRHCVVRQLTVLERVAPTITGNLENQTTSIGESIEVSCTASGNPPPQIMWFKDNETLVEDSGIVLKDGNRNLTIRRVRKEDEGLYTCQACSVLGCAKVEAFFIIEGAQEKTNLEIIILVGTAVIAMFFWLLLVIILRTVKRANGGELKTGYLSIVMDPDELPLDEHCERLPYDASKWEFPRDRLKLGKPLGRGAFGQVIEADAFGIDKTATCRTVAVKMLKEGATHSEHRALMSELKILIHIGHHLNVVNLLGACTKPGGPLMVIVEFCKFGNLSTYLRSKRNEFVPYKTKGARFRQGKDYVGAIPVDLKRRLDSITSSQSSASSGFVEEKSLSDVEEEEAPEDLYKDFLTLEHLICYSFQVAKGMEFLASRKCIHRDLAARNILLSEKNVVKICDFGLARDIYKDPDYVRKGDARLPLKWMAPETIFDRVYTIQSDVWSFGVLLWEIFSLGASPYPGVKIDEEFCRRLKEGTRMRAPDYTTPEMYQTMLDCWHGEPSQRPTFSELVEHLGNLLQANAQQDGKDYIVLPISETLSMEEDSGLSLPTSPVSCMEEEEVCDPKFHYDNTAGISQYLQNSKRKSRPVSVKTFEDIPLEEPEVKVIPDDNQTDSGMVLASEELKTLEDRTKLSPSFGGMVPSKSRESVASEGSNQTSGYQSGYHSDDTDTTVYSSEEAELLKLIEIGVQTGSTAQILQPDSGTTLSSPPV

[13] = Drug metabolism in human liver microsomes assessed as UGT-mediated compound glucuronidation per mg protein in presence of microsomal activator Brij58 and cofactor UDPGA; format: ADME
Procedure, shortened: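 Human liver microsomes supplemented with the activator Brij58 and cofactor UDPGA, NADPH omitted, to measure phase II glucuronidation turnover.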

[14] = Chemical stability in lactose using micronized sample up to 4 weeks; format: physicochemical; settings: 672 h
Procedure, shortened: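 Jet-milled (micronized, ~2 μm) material blended with lactose and monitored for chemical and physical stability for up to 4 weeks.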

[15] = molecular target: T1, Tyrosine-protein kinase JAK2; assay: Inhibition of GST tagged human recombinant JAK2 catalytic domain expressed in baculovirus using peptide substrate preincubated for 60 mins followed by substrate addition and measured after 60 mins by microfluidic assay; procedure, shortened: as §3
[16] = Terminal half life in dog at 0.1 mg/kg, iv administered as 30 mins infusion; format: ADME, organism-based, Canis lupus familiaris; settings: in vivo, read-out: beta t1/2 (converted)
JAK1/TYK2 (Homo sapiens) = JAK1/TYK2 (Homo sapiens) (UniProt P23458+P29597)
[17] = Oral bioavailability in rat at 1 mg/kg; format: ADME, organism-based; settings: in vivo
[18] = Terminal half life in iv dosed rat at 0.5 mg/kg; format: ADME, organism-based; settings: in vivo, read-out: beta t1/2 (converted)
[19] = Thermodynamic solubility of the compound in pH 7.4 water buffer using crystalline solid sample; format: physicochemical; settings: read-out: Therm_solubility
Procedure, shortened: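 Thermodynamic solubility measured from crystalline solid in water buffered at pH 7.4.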

CCc1cc(O)c(F)cc1-c1ccc2c(-c3nc4c([nH]3)CCN(C(=O)c3cnc(N5CCCCC5)cn3)C4)n[nH]c2c1
inhibition (Mus musculus [1]): inactive | Activity (Mus musculus [2]): Non-Toxic | CL (Canis familiaris [3]): 18 mL/min/kg | Stability (Liver): 101 µL/min | Activity (Rattus norvegicus [4]): Non-Toxic | fraction unbound [5]: ≤ 0.001 | inhibition [6]: > 50% | Activity (Rattus norvegicus [7]): Non-Toxic | IC50 [8]: 5200 nM | inhibition [9]: > 50% | Activity (Canis familiaris [10]): Non-Toxic | T1/2 (Janus Kinase (JAK)): > 6 h | IC50 [11]: 59.9 nM | inhibition [12]: > 50% | Drug metabolism [13]: 129 µL/min | Stability [14]: Stable | IC50 [15]: 23.1 nM | half-life [16]: 2 h | fIC50 (JAK1/TYK2 (Homo sapiens)): 0.62 nM | bioavailability [17]: < 5% | half-life [18]: 2.1 h | solubility thermodynamic [19]: 0.5 µM (≈ 0.283 µg/mL)
